Test results taken from ChEMBL document CHEMBL4321796, “Proteolysis Targeting Chimeras for the Selective Degradation of Mcl-1/Bcl-2 Derived from Nonselective Target Binding Ligands” (J Med Chem, 2019).
Active and inactive are the calls of the source. The calls are words filed in the database; no cut-off is given here.

Key:
[1] = target: T1, Protein cereblon/Induced myeloid leukemia cell differentiation protein Mcl-1 (Homo sapiens, UniProt Q07820+Q96SW2); test: Induction of CRBN-mediated Mcl-1 degradation in human HeLa cells assessed as formation of ubiquitin adducts of Mcl-1 at 1 to 10 uM after 12 hrs by Western blot analysis; assay type: cell-based
[2] = target: Induced myeloid leukemia cell differentiation protein Mcl-1 (Homo sapiens, UniProt Q07820); test: Inhibition of biotinylated Bim peptide (81 to 106 residues) binding to His-tagged human Mcl-1 expressed in Escherichia coli BL21 (DE3) cells preincubated for 1 hr followed by biotinylated Bim peptide addition measured after 2 hrs by ELISA
Method in brief: (§1)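 Inhibitor serially diluted (100–0.1 µM) from 10 mM DMSO stock, preincubated 1 h with 200 nM His-tagged protein in PBS (final DMSO 4%), then added 2 h to streptavidin plates holding biotin-Bim (plated at 0.09 mg/mL). Incubations at 4 °C. Detection with HRP anti-His, TMB 30 min, H2SO4 stop, A450. IC50 averaged from three independent experiments, with SD.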

[3] = target: T1, Protein cereblon/Induced myeloid leukemia cell differentiation protein Mcl-1; test: Induction of CRBN-mediated Mcl-1 degradation in human HeLa cells at 10 uM after 12 hrs by Western blot analysis relative to control; assay type: cell-based
[4] = target: T2, Protein cereblon/Apoptosis regulator Bcl-2 (Homo sapiens, UniProt P10415+Q96SW2); test: Induction of CRBN-mediated Bcl-2 degradation in human HeLa cells at 10 uM after 12 hrs by Western blot analysis relative to control; assay type: cell-based
[5] = target: Apoptosis regulator Bcl-2 (Homo sapiens, UniProt P10415); test: Inhibition of biotinylated Bim peptide (81 to 106 residues) binding to His-tagged human Bcl-2 expressed in Escherichia coli BL21 (DE3) cells preincubated for 1 hr followed by biotinylated Bim peptide addition measured after 2 hrs by ELISA; method in brief: as §1
[6] = target: T2, Protein cereblon/Apoptosis regulator Bcl-2; test: Induction of CRBN-mediated Bcl-2 degradation in human HeLa cells assessed as relative abundance at 10 uM after 12 hrs by Western blot analysis (reference value: 1); assay type: cell-based
[7] = target: T1, Protein cereblon/Induced myeloid leukemia cell differentiation protein Mcl-1; test: Induction of CRBN-mediated Mcl-1 degradation in human HeLa cells assessed as relative abundance at 1 uM after 12 hrs by Western blot analysis (reference value: 1); assay type: cell-based
[8] = target: T1, Protein cereblon/Induced myeloid leukemia cell differentiation protein Mcl-1; test: Induction of CRBN-mediated Mcl-1 degradation in human HeLa cells assessed as relative abundance at 10 uM after 12 hrs by Western blot analysis (reference value: 1); assay type: cell-based
[9] = target: T2, Protein cereblon/Apoptosis regulator Bcl-2; test: Induction of CRBN-mediated Bcl-2 degradation in human HeLa cells assessed as relative abundance at 1 uM after 12 hrs by Western blot analysis (reference value: 1); assay type: cell-based
NCI-H23 = test: Cytotoxicity against human H23 cells incubated for 24 hrs by CCK8 assay; assay type: functional, cell-based
Method in brief: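 H23 cells seeded at 4 × 10^4 per mL in RPMI with 10% FBS, L-glutamine and pen/strep. Treated 24 h at various concentrations or with DMSO vehicle (0.05%). Viability read by CCK8 and normalized against cell-free background and untreated cultures; mean ± s.e.m., n=3.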

[10] = target: T2, Protein cereblon/Apoptosis regulator Bcl-2; test: Induction of CRBN-mediated Bcl-2 degradation in human HeLa cells assessed as reduction in Bcl-2 level at 10 uM after 12 hrs by Western blot analysis; assay type: cell-based
[11] = target: T1, Protein cereblon/Induced myeloid leukemia cell differentiation protein Mcl-1; test: Induction of CRBN-mediated Mcl-1 degradation in human HeLa cells assessed as Mcl-1 level at 10 uM after 12 hrs by Western blot analysis; assay type: cell-based
[12] = target: T1, Protein cereblon/Induced myeloid leukemia cell differentiation protein Mcl-1; test: Protac activity at CRBN/Mcl-1 in human HeLa cell lysates assessed as ternary complex formation by Western blot analysis based pull-down assay; assay type: subcellular; settings: Lysate
Method in brief: (§2)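 HeLa lysate (25×10^6 cells, 1% Triton X-100 IP buffer), 1 mg total protein, incubated overnight with 1 µg CRBN antibody across a compound concentration gradient. Capture on protein A+G agarose, three Triton washes, boiled in loading buffer. Mcl-1, Bcl-2 and CRBN detected by immunoblotting. n=3 independent samples.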

[13] = target: T2, Protein cereblon/Apoptosis regulator Bcl-2; test: Protac activity at CRBN/Bcl-2 in human HeLa cell lysates assessed as ternary complex formation by Western blot analysis based pull-down assay; assay type: subcellular; settings: Lysate; method in brief: as §2

T2 sequence (P10415 whole entry, looked up, the tested form may be a part): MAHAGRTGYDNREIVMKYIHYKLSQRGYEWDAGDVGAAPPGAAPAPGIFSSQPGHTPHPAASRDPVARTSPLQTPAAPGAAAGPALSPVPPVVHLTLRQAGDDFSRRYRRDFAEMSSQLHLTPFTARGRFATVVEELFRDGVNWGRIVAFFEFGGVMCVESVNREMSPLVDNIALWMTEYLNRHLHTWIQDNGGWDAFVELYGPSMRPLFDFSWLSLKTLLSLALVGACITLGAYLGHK
T2 sequence (Q96SW2 whole entry, looked up, the tested form may be a part): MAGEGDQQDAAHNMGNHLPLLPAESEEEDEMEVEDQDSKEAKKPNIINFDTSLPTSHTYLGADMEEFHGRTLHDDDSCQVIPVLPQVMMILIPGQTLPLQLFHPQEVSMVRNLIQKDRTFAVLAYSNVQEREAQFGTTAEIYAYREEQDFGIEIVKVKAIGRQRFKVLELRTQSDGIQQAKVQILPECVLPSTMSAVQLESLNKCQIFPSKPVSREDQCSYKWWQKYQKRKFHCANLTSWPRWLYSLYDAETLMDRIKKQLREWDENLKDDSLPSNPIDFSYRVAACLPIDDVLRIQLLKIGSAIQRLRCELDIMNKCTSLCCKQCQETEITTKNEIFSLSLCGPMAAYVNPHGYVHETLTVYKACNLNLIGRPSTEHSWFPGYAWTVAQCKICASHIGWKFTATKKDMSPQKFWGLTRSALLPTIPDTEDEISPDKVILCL
Sequence of Apoptosis regulator Bcl-2 (P10415 whole entry, the tested form may be a part): as the sequence (P10415 whole entry, looked up, the tested form may be a part) above
T1 sequence (Q07820 whole entry, looked up, the tested form may be a part): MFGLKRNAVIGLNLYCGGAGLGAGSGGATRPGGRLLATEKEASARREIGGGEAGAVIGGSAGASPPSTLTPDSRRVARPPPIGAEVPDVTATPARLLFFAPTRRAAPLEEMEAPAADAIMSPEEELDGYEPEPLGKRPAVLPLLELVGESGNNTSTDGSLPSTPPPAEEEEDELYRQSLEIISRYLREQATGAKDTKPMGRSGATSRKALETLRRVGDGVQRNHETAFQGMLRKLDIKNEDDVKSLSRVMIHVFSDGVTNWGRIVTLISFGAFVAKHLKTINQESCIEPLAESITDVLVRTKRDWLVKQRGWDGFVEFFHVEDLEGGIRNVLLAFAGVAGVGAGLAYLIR
T1 sequence (Q96SW2 whole entry, looked up, the tested form may be a part): as the sequence (Q96SW2 whole entry, looked up, the tested form may be a part) above
Sequence of Induced myeloid leukemia cell differentiation protein Mcl-1 (Q07820 whole entry, the tested form may be a part): as the sequence (Q07820 whole entry, looked up, the tested form may be a part) above

| Activity [1] | IC50 [2] [µM] | Activity [3] | Activity [4] | IC50 [5] [µM] | fold change (FC) [6] | fold change (FC) [7] | fold change (FC) [8] | fold change (FC) [9] | Activity [10] | Activity [11] | Activity [12] | Activity [13] | Compound | Activity (NCI-H23) |
| --- | --- | --- | --- | --- | --- | --- | --- | --- | --- | --- | --- | --- | --- | --- |
| inactive | 2.29 | < 20% | < 20% | 2.24 | 1 | 1.8 | 2.2 | 1 | – | – | – | – | N#CC1=C(NCCC(=O)NCCOCCOCCNc2cccc3c2C(=O)N(C2CCC(=O)NC2=O)C3=O)c2ccc(Sc3ccc(Br)cc3)c3cccc(c23)C1=O (stereo not given) | – |
| – | 7.65 | < 20% | < 20% | 1.94 | 1.1 | 0.9 | 0.8 | 1 | – | – | inactive | inactive | N#CC1=C(NCCC(=O)NCCCCCCNc2cccc3c2C(=O)N(C2CCC(=O)NC2=O)C3=O)c2ccc(Sc3ccc(Br)cc3)c3cccc(c23)C1=O (stereo not given) | – |
| – | 1.51 | – | – | 10 | 1 | 1 | 0.9 | 1 | – | – | – | – | O=C(CCCCC(=O)NCCN1C(=O)c2cccc3c(Sc4ccc(Br)cc4)ccc(c23)C1=O)NCCCCNc1cccc2c1C(=O)N(C1CCC(=O)NC1=O)C2=O (stereo not given) | – |
| – | 9.95 | < 20% | < 20% | 9.71 | 1 | 0.9 | 0.8 | 1 | – | – | – | – | N#CC1=C(NCCC(=O)NCCCCNc2cccc3c2C(=O)N(C2CCC(=O)NC2=O)C3=O)c2ccc(Sc3ccc(Br)cc3)c3cccc(c23)C1=O (stereo not given) | – |
| – | 3.46 | – | – | 4.52 | – | – | – | – | – | – | – | – | COC(=O)CCNC1=C(C#N)C(=O)c2cccc3c(Sc4ccc(Br)cc4)ccc1c23 | – |
| – | 2.03 | inactive | inactive | 2.31 | 1 | – | 1 | – | inactive | inactive | – | – | N#CC1=C(C#N)c2ccc(Sc3ccc(Br)cc3)c3cccc(c23)C1=O | – |
| – | 10.6 | < 20% | < 20% | 10.5 | 1 | 1 | 1 | 1 | – | – | – | – | N#CC1=C(NCCC(=O)NCCNc2cccc3c2C(=O)N(C2CCC(=O)NC2=O)C3=O)c2ccc(Sc3ccc(Br)cc3)c3cccc(c23)C1=O (stereo not given) | – |

The next lines start with the compound.

| Compound | Activity [1] | IC50 [2] [µM] | Activity [3] | Activity [4] | IC50 [5] [µM] | fold change (FC) [6] | fold change (FC) [7] | fold change (FC) [8] | fold change (FC) [9] | Activity [10] | Activity [11] | Activity [12] | Activity [13] | Activity (NCI-H23) |
| --- | --- | --- | --- | --- | --- | --- | --- | --- | --- | --- | --- | --- | --- | --- |
| O=C(CCCCC(=O)NCCN1C(=O)c2cccc3c(Sc4ccc(Br)cc4)ccc(c23)C1=O)NCCCCCCCCNc1cccc2c1C(=O)N(C1CCC(=O)NC1=O)C2=O (stereo not given) | – | 5.4 | – | – | 7.66 | 0.9 | 1 | 1 | 0.9 | – | – | – | – | – |
| O=C(CCCCCNc1cccc2c1C(=O)N(C1CCC(=O)NC1=O)C2=O)NCCCCCCNC(=O)CCCCC(=O)NCCN1C(=O)c2cccc3c(Sc4ccc(Br)cc4)ccc(c23)C1=O (stereo not given) | – | 15.1 | – | – | 13.5 | 0.9 | 1 | 0.9 | 1 | – | – | – | – | – |
| N#CC1=C(NCCC(=O)NCCCCCC(=O)NCCCCCCNc2cccc3c2C(=O)N(C2CCC(=O)NC2=O)C3=O)c2ccc(Sc3ccc(Br)cc3)c3cccc(c23)C1=O (stereo not given) | inactive | 16 | < 20% | < 20% | 11.6 | 1 | 1.2 | 1.5 | 1.1 | – | – | – | – | – |
| CC(C)(C)c1ccc(C(=O)NCCN2C(=O)c3cccc4c(Sc5ccc(Br)cc5)ccc(c34)C2=O)cc1 | – | 4.45 | inactive | inactive | 3.18 | 1 | – | 1 | – | inactive | inactive | – | – | Active |
| O=C(CCCCC(=O)NCCN1C(=O)c2cccc3c(Sc4ccc(Br)cc4)ccc(c23)C1=O)NCCNc1cccc2c1C(=O)N(C1CCC(=O)NC1=O)C2=O (stereo not given) | – | 7.89 | – | – | 15.2 | 1 | 1 | 1 | 1 | – | – | – | – | – |
| Cc1nn(C)c(COc2ccc(N3CCN(S(=O)(=O)N(C)C)CC3)cc2)c1-c1cccc2c(CCCOc3cccc4ccccc34)c(C(=O)O)n(CCN3CCOCC3)c12 | – | – | – | – | – | – | – | – | – | – | – | – | – | Active |
| COC(=O)CCCCC(=O)NCCN1C(=O)c2cccc3c(Sc4ccc(Br)cc4)ccc(c23)C1=O | – | 5.95 | – | – | 4.78 | – | – | – | – | – | – | – | – | – |
